Reference: ChEMBL document CHEMBL5046304, “Novel Pyridazin-3(2H)-one-Based Guanidine Derivatives as Potential DNA Minor Groove Binders with Anticancer Activity” (ACS Med Chem Lett, 2022)

Key:
NCI-H460 = experiment: Cytotoxicity against human NCI-H460 cells assessed as reduction in cell viability at 100 uM after […] by MTT assay; type: functional
Outline: (§1)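 Percentage inhibition of cell viability; values are means of three experiments.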

A2780 [1] = experiment: Cytotoxicity against human A2780 cells assessed as reduction in cell viability at 100 uM after 96 hrs by MTT assay; type: functional; outline: as §1
MCF7 = experiment: Cytotoxicity against human MCF7 cells assessed as reduction in cell viability at 100 uM after 96 hrs by MTT assay; type: functional; outline: as §1
Salmon testes DNA = experiment: Binding affinity to salmon sperm DNA assessed as thermal stability by measuring change in melting temperature at 15 uM at pH 7 by spectrophotometric analysis; type: nucleic-acid assay; details: Salmo salar
A2780 [2] = experiment: Cytotoxicity against human A2780 cells assessed as reduction in cell viability measured after 96 hrs by MTT assay; type: functional, cell-based; details: A2780, 96 h

Row | Compound | inhibition at 100 µM (NCI-H460) | inhibition at 100 µM (A2780 [1]) | inhibition at 100 µM (MCF7) | ΔTm (Salmon testes DNA) | IC50 (A2780 [2])
1 | Cc1cc(=O)n(Cc2ccc(CF)cc2)nc1CNC(=N)N | 5% | 34% | 13% |  | 
2 | N=C(N)NCc1ccc(Cn2ncc(CNC(=N)N)cc2=O)cc1 | 35% | 33% | 23% | 1.2 °C | 
3 | COCc1ccc(Cn2nccc(CNC(=N)N)c2=O)cc1 | 1% | 38% |  |  | 
4 | Cn1ncc(CNC(=N)N)cc1=O | 13% | 24% | 2% |  | 
5 | N=C(N)NCc1ccnn(Cc2ccccc2)c1=O | 15% | 41% | 46% |  | 
6 | N=C(N)NCc1ccc(Cn2nc(CNC(=N)N)ccc2=O)cc1 |  |  |  | 1.4 °C | 
7 | Cc1cc(=O)n(Cc2ccc(CCl)cc2)nc1CNC(=N)N | 7% | 54% | 25% |  | > 100 µM
8 | Cn1nccc(CNC(=N)N)c1=O | 1% | 18% | 1% |  | 
9 | Cn1nc(CNC(=N)N)ccc1=O | 4% | 11% | 20% |  | 
10 | Cc1cc(=O)n(Cc2ccccc2)nc1CNC(=N)N | 2% | 23% | 18% |  | 
11 | Cc1cc(=O)n(C)nc1CNC(=N)N | 2% | 20% | 12% |  | 
12 | N=C(N)NCc1ccc(Cn2nccc(CNC(=N)N)c2=O)cc1 |  |  |  | 1.1 °C | 
13 | N=C(N)NCc1cnn(Cc2ccccc2)c(=O)c1 | 1% | 40% | 13% |  | 
14 | Cc1cc(=O)n(Cc2ccc(CNC(=N)N)cc2)nc1CNC(=N)N | 34% | 59% | 22% | 1.2 °C | 21 µM
